Experimental data reported in ChEMBL document CHEMBL4834414 (J Med Chem, 2021).
Calls of active or inactive are those of the source. The rule behind the calls is not given here.

What was measured:
[1] = molecular target: Gamma-aminobutyric acid receptor-associated protein-like 2 (Homo sapiens) (UniProt P60520); assay: Binding affinity to human GABARAPL2 expressed in Escherichia coli T7 by single site binding model based isothermal titration calorimetry
Summary of the method: (§1)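 Human Atg8-family proteins (LC3A, LC3C, GABARAP, GABARAPL1, GABARAPL2) expressed with a modified Ub tag, equilibrated in 50 mM Na2HPO4, 100 mM NaCl, 5% DMSO, pH 7.0; ligand prepared in the same buffer. ITC at 25 °C: 0.4 mM ligand titrated into 0.020 mM protein in 21 injections. Kd from a nonlinear least-squares fit to a single-site binding model.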

[2] = molecular target: T1, Microtubule-associated protein 1 light chain 3 alpha (Homo sapiens, UniProt Q9H492); assay: Binding affinity to human LC3A expressed in Escherichia coli BL21-(DE3) by single site binding model based isothermal titration calorimetry; summary of the method: as §1
[3] = molecular target: Gamma-aminobutyric acid receptor-associated protein-like 1 (Homo sapiens) (UniProt Q9H0R8); assay: Binding affinity to human GABARAPL1 expressed in Escherichia coli T7 by single site binding model based isothermal titration calorimetry; summary of the method: as §1
Gamma-aminobutyric acid receptor-associated protein-like 1 (Homo sapiens), sequence (Q9H0R8 whole entry, looked up): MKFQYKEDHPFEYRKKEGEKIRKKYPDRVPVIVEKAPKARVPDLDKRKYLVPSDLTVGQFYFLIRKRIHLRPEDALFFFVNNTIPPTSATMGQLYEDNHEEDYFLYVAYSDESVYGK

[4] = molecular target: Gamma-aminobutyric acid receptor-associated protein (Homo sapiens) (UniProt O95166); assay: Binding affinity to human GABARAP expressed in Escherichia coli T7 by single site binding model based isothermal titration calorimetry; summary of the method: as §1
Gamma-aminobutyric acid receptor-associated protein (Homo sapiens), sequence (O95166 whole entry): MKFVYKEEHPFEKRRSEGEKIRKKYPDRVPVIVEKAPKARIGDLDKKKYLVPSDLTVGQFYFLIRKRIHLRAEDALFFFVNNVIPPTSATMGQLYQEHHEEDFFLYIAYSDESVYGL

[5] = molecular target: Microtubule-associated protein 1 light chain 3 gamma (Homo sapiens) (UniProt Q9BXW4); assay: Binding affinity to human LC3C expressed in Escherichia coli BL21-(DE3) by single site binding model based isothermal titration calorimetry; summary of the method: as §1
Microtubule-associated protein 1 light chain 3 gamma (Homo sapiens), sequence (Q9BXW4 whole entry, the tested form may be a part): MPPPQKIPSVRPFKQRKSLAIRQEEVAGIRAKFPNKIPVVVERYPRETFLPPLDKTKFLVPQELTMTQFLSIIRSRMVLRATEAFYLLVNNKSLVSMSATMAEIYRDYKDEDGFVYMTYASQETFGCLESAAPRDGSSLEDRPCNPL

[6] = molecular target: T2, Microtubule-associated protein 1 light chain 3 beta (Homo sapiens, UniProt Q9GZQ8); assay: Displacement of sGFP-p62-LIR peptide from human N-terminal SNAP-fused LC3B by time-resolved FRET assay
[7] = molecular target: T1, Microtubule-associated protein 1 light chain 3 alpha; assay: Displacement of sGFP-p62-LIR peptide from human N-terminal SNAP-fused LC3A by time-resolved FRET assay
Summary of the method: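 HTRF displacement: 10 nM N-terminal SNAP-LC3A labeled with terbium cryptate (donor) and 1 μM p62-LIR-sGFP (acceptor), with compound at varying concentrations in 1% DMSO. Buffer 25 mM HEPES pH 7.5, 150 mM KF, 10% glycerol, 0.1% CHAPS, 5 mM DTT. Incubated 2 h at RT; excitation 340 nm, emission read at 520 and 620 nm. IC50 with SD; Ki calculated.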

[8] = molecular target: T1, Microtubule-associated protein 1 light chain 3 alpha; assay: Binding affinity to recombinant LC3A (unknown origin) assessed as shift of melting temperature by differential scanning fluorimetry
Summary of the method: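 LC3A at 30 μM in HTRF buffer with 0.1% CHAPS, 2.5× SYPRO orange, 300 μM inhibitor and 1% DMSO, with a no-protein background. Heated 25.0 to 79.8 °C at 1 °C/min; excitation 490 nm, emission 570 nm. Tm taken as the first-derivative maximum; ΔTm against DMSO control. Triplicates in three independent experiments.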

[9] = molecular target: T1, Microtubule-associated protein 1 light chain 3 alpha; assay: Binding affinity to human LC3A expressed in Escherichia coli BL21-(DE3) by isothermal titration calorimetry
Summary of the method: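 His-tagged LC3A from E. coli BL21(DE3), TEV-cleaved and purified by IMAC, reverse IMAC and SEC into HTRF buffer (25 mM HEPES pH 7.5, 150 mM KF, 10% glycerol, 5 mM DTT), plus 0.1% CHAPS and 1% DMSO. ITC at 25 °C, stirring 75 rpm: 80 μM protein; inhibitor at 500 μM or 1 mM. Injection settings optimized per compound; dilution heats checked by blank titrations.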

[10] = molecular target: T2, Microtubule-associated protein 1 light chain 3 beta; assay: Binding affinity to human LC3B expressed in Escherichia coli BL21-(DE3) by isothermal titration calorimetry
[11] = molecular target: T2, Microtubule-associated protein 1 light chain 3 beta

Gamma-aminobutyric acid receptor-associated protein-like 2 (Homo sapiens), sequence (P60520 whole entry): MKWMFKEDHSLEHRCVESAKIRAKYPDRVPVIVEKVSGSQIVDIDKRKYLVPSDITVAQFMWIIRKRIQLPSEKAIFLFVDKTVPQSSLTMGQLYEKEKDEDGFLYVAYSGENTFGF

Structure (SMILES) | IC50 ([7]; read-out: IC50) [µM] | Ki ([7]; read-out: Ki) [µM] | other results
CO[C@@H]1[C@@H](OC(N)=O)[C@@H](O)[C@H](Oc2ccc3c(O)c(NC(=O)c4ccc(O)c(CC=C(C)C)c4)c(=O)oc3c2C)OC1(C)C |  |  | Activity [1]: inactive; Activity [2]: Active; Activity [3]: inactive; Activity [4]: inactive; Activity [5]: inactive
CCCC[C@H](NC(=O)OC(C)(C)C)C(=O)Nc1c(O)c2ccc(O)cc2oc1=O | 668 | 137 | Ki [6]: Not Active; IC50 ([6]; read-out: IC50): 668 µM
CCOc1cccc(C(=O)Nc2c(O)c3ccc(O)cc3oc2=O)c1 |  | 129 | Ki [6]: Not Active
CC(C)[C@H](NC(=O)OC(C)(C)C)C(=O)Nc1c(O)c2ccc(O)cc2oc1=O |  |  | IC50 [6]: Not Active; Ki [6]: Not Active; IC50 [7]: Not Active; Ki [7]: Not Active
O=C(Nc1c(O)c2ccc(O)cc2oc1=O)c1cccc(Oc2ccccc2)c1 |  | 44 | 
CC(C)Oc1cccc(C(=O)Nc2c(O)c3ccc(O)cc3oc2=O)c1 |  | 103 | 
CCn1nccc1-c1ccc2c(O)c(NC(=O)c3cccc(CCC(C)C)c3)c(=O)oc2c1 | 190 | 38.9 | 
O=C(Nc1c(O)c2ccc(O)cc2oc1=O)c1cccc(OCc2ccccc2)c1 |  | 44 | 
O=C(Nc1c(O)c2ccc(O)cc2oc1=O)c1cccc(CCc2ccccc2)c1 |  | 75 | 
CC(C)CSc1cccc(C(=O)Nc2c(O)c3ccc(O)cc3oc2=O)c1 |  | 52 | 
CC(C)CCc1cccc(C(=O)Nc2c(O)c3ccc(NC(=O)CCCC(=O)O)cc3oc2=O)c1 | 229 | 46.9 | 
CC(C)CCc1cccc(C(=O)Nc2c(O)c3ccc(-c4coc5ccccc45)cc3oc2=O)c1 |  |  | IC50 [6]: Not Active; Ki [6]: Not Active; IC50 [7]: Not Active; Ki [7]: Not Active
CCCCOc1cccc(C(=O)Nc2c(O)c3ccc(O)cc3oc2=O)c1 |  | 69 | 
CCCS(=O)(=O)Nc1cccc(C(=O)Nc2c(O)c3ccc(O)cc3oc2=O)c1 |  | 144 | 
COc1cccc(C(=O)Nc2c(O)c3ccc(O)cc3oc2=O)c1 |  |  | Ki [6]: Not Active; Ki [7]: Not Active
CC(C)CCc1cccc(C(=O)Nc2c(O)c3ccc(-c4ccnn4C)cc3oc2=O)c1 | 219 | 44.8 | 
CCSc1cccc(C(=O)Nc2c(O)c3ccc(O)cc3oc2=O)c1 |  | 42 | 
CC[C@H](C)[C@H](NC(=O)OC(C)(C)C)C(=O)Nc1c(O)c2ccc(O)cc2oc1=O |  |  | IC50 [6]: Not Active; Ki [6]: Not Active; IC50 [7]: Not Active; Ki [7]: Not Active
CC(C)CCc1cccc(C(=O)Nc2c(O)c3ccc(NC(=O)CCC(=O)O)cc3oc2=O)c1 | 217 | 44.3 | 
CCCOc1cccc(C(=O)Nc2c(O)c3ccc(O)cc3oc2=O)c1 |  | 143 | 
CC(C)C[C@@H](NC(=O)OC(C)(C)C)C(=O)Nc1c(O)c2ccc(O)cc2oc1=O |  |  | IC50 [7]: Not Active; Ki [7]: Not Active
CC(C)S(=O)(=O)Nc1cccc(C(=O)Nc2c(O)c3ccc(O)cc3oc2=O)c1 |  | 39 | 
CC(C)CCc1cccc(C(=O)Nc2c(O)c3ccc(-c4ccnn4Cc4ccccc4)cc3oc2=O)c1 | 813 | 167 | IC50 [6]: Not Active; Ki [6]: Not Active
CC(C)(C)OC(=O)NCC(=O)Nc1c(O)c2ccc(O)cc2oc1=O |  |  | IC50 [6]: Not Active; Ki [6]: Not Active; IC50 [7]: Not Active; Ki [7]: Not Active
CC(C)CCc1ccccc1C(=O)Nc1c(O)c2ccc(O)cc2oc1=O | 215 | 44 | 
CC(C)Sc1cccc(C(=O)Nc2c(O)c3ccc(O)cc3oc2=O)c1 |  | 47 | 
CS(=O)(=O)Nc1cccc(C(=O)Nc2c(O)c3ccc(O)cc3oc2=O)c1 |  | 130 | 
CC(C)CS(=O)(=O)Nc1cccc(C(=O)Nc2c(O)c3ccc(O)cc3oc2=O)c1 |  | 53 | 
CC(C)CCc1cccc(C(=O)Nc2c(O)c3ccc(-c4ccccc4-c4ccccc4)cc3oc2=O)c1 | 515 | 105 | IC50 [6]: Not Active; Ki [6]: Not Active
O=C(Nc1c(O)c2ccc(O)cc2oc1=O)c1cccc(OCC2CC2)c1 |  | 137 | Ki [6]: Not Active

Continued, in another order:

IC50 ([7]; read-out: IC50) [µM] | Ki ([7]; read-out: Ki) [µM] | Structure (SMILES) | other results
160 | 32.7 | Cc1c(O)ccc2c(O)c(NC(=O)c3cccc(CCC(C)C)c3)c(=O)oc12 | ΔTm [8]: 0 °C; Kd [9]: 15.7 µM
107 | 21.8 | CC(C)CCc1cc(C(=O)Nc2c(O)c3ccc(O)cc3oc2=O)ccc1F | 
85.9 | 17.6 | CC(C)CCc1cccc(C(=O)Nc2c(O)c3ccc(NS(=O)(=O)c4ccccc4)cc3oc2=O)c1 | 
 | 20 | C=CCOc1cccc(C(=O)Nc2c(O)c3ccc(O)cc3oc2=O)c1 | 
 | 26 | CCCCS(=O)(=O)Nc1cccc(C(=O)Nc2c(O)c3ccc(O)cc3oc2=O)c1 | 
 | 20 | CC(C)Cc1cccc(C(=O)Nc2c(O)c3ccc(O)cc3oc2=O)c1 | 
76 | 15.6 | Cc1ccccc1S(=O)(=O)Nc1ccc2c(O)c(NC(=O)c3cccc(CCC(C)C)c3)c(=O)oc2c1 | 
128 | 26.2 | CC(C)CCc1cc(C(=O)Nc2c(O)c3ccc(O)cc3oc2=O)ccc1O | ΔTm [8]: 0.8 °C; Kd [9]: 27.5 µM
 | 20 | CCCc1cccc(C(=O)Nc2c(O)c3ccc(O)cc3oc2=O)c1 | 
 | 13 | O=C(Nc1c(O)c2ccc(O)cc2oc1=O)c1cccc(CCC2CC2)c1 | 
119 | 24.3 | Cc1c(O)ccc2c(O)c(NC(=O)c3ccc(O)c(CCC(C)C)c3)c(=O)oc12 | ΔTm [8]: 0.7 °C; Kd [9]: 14.2 µM
120 | 24.6 | CC(=O)Nc1ccc2c(O)c(NC(=O)c3cccc(CCC(C)C)c3)c(=O)oc2c1 | 
31.2 | 6.4 | CC(C)CCc1cccc(C(=O)Nc2c(O)c3ccc(NS(=O)(=O)c4cccc5ccccc45)cc3oc2=O)c1 | 
64.8 | 13.3 | CC(C)CCc1cccc(C(=O)Nc2c(O)c3ccc(O)cc3oc2=O)c1 | ΔTm [8]: 1.4 °C; Kd [9]: 17.2 µM
 | 12 | CCCCc1cccc(C(=O)Nc2c(O)c3ccc(O)cc3oc2=O)c1 | 
 | 12 | CCCCCc1cccc(C(=O)Nc2c(O)c3ccc(O)cc3oc2=O)c1 | 
73.1 | 15 | CC(C)CCc1cccc(C(=O)Nc2c(O)c3ccc(NS(=O)(=O)Cc4ccccc4)cc3oc2=O)c1 | 
35.3 | 7.2 | CC(C)CCc1cccc(C(=O)Nc2c(O)c3ccc(-c4cccc(C(=O)O)c4)cc3oc2=O)c1 | 
 | 13 | O=C(Nc1c(O)c2ccc(O)cc2oc1=O)c1cccc(SCC2CC2)c1 | 
42.8 | 8.8 | CC(C)CCc1cccc(C(=O)Nc2c(O)c3ccc(-c4cccc5ccccc45)cc3oc2=O)c1 | 
92.1 | 18.9 | CC(C)CCc1cccc(C(=O)Nc2c(O)c3ccc(-c4ccc(C(=O)O)cc4)cc3oc2=O)c1 | 
64.4 | 13.2 | COc1ccc(C(=O)Nc2c(O)c3ccc(O)cc3oc2=O)cc1CCC(C)C | 
36.7 | 7.5 | CC(C)CCc1cccc(C(=O)Nc2c(O)c3ccc(NS(=O)(=O)CCc4ccccc4)cc3oc2=O)c1 | IC50 ([6]; read-out: IC50): 66.3 µM; Ki ([6]; read-out: Ki): 7.4 µM
 | 32 | CCCSc1cccc(C(=O)Nc2c(O)c3ccc(O)cc3oc2=O)c1 | 
16 | 3.3 | CO[C@@H]1[C@@H](OC(N)=O)[C@@H](O)[C@H](Oc2ccc3c(O)c(NC(=O)c4ccc(O)c(CCC(C)C)c4)c(=O)oc3c2C)OC1(C)C | ΔTm [8]: 5.6 °C; Kd [10]: 11.4 µM; Kd [9]: 2.8 µM; IC50 ([6]; read-out: IC50): 72.3 µM; Ki ([6]; read-out: Ki): 8.1 µM; ΔTm [11]: 5.6 °C
 | 18 | CCCCSc1cccc(C(=O)Nc2c(O)c3ccc(O)cc3oc2=O)c1 | 
110 | 22.6 | CC(C)CCc1cccc(C(=O)Nc2c(O)c3ccc(NS(=O)(=O)CC(C)C)cc3oc2=O)c1 | 
59.9 | 12.3 | Cc1ccc(S(=O)(=O)Nc2ccc3c(O)c(NC(=O)c4cccc(CCC(C)C)c4)c(=O)oc3c2)cc1 | 
